Measured values reported in ChEMBL document CHEMBL5696442, “Discovery of type II inhibitors of TGFβ-activated kinase 1 (TAK1) and mitogen-activated protein kinase kinase kinase kinase 2 (MAP4K2)” (J Med Chem, 2015).
Calls of active or inactive are those of the source. The rule behind the calls is not given here.

Tests used:
[1] = molecular target: Serine/threonine-protein kinase N2 (Homo sapiens) (UniProt Q16513); assay: Inhibition of PKN2 Lys2 labeling site in human Huh-7 cell lysate at 1 uM by KiNativ Profiling analysis relative to control; format: subcellular
[2] = molecular target: Cyclin-dependent kinase 9 (Homo sapiens) (UniProt P50750); assay: Inhibition of CDK9 (unknown origin) at 10 uM by Ambit Kinomescan binding assay relative to control
[3] = molecular target: Serine/threonine-protein kinase pim-2 (Homo sapiens) (UniProt Q9P1W9); assay: Inhibition of PIM2 (unknown origin) at 10 uM by Ambit Kinomescan binding assay
[4] = molecular target: T1, Serine/threonine-protein kinase Nek1 (Homo sapiens) (UniProt Q96PY6); assay: Inhibition of NEK1 Lys2 labeling site in human A-375 cells at 0.05 uM by KiNativ Profiling analysis relative to control; format: cell-based
T1 sequence (whole entry): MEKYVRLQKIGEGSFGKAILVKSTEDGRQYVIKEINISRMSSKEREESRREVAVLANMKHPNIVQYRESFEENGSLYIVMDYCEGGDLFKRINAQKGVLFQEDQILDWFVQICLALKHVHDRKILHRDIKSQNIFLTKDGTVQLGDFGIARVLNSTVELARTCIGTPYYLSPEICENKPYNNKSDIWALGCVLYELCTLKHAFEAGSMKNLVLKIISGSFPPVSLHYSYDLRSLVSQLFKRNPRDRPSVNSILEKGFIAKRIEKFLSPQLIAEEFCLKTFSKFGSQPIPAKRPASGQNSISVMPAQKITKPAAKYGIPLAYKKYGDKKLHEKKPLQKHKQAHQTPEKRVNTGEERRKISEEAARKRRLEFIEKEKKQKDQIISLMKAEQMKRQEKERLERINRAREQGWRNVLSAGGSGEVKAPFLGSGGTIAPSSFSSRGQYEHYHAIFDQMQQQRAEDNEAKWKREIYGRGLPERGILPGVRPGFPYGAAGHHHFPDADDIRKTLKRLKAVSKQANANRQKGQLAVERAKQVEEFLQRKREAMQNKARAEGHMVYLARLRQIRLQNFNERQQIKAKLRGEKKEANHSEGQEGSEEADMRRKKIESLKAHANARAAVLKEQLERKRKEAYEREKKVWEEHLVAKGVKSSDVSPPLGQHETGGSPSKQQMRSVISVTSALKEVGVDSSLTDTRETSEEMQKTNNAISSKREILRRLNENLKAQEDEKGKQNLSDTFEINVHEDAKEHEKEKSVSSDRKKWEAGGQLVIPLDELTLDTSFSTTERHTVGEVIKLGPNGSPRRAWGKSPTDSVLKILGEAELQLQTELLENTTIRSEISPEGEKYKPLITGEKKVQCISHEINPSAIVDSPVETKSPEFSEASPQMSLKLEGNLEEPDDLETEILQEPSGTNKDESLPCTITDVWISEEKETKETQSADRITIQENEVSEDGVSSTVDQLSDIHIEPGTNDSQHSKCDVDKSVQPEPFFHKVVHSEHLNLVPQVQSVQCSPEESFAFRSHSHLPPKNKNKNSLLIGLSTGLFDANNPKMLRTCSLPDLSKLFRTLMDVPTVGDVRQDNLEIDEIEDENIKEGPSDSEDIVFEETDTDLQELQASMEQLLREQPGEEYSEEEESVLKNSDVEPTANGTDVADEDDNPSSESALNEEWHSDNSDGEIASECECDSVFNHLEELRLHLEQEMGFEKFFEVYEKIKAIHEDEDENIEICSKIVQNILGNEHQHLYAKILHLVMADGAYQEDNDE

[5] = molecular target: Tyrosine-protein kinase JAK1 (Homo sapiens) (UniProt P23458); assay: Inhibition of JAK1 domain ACT labeling site in human Huh-7 cell lysate at 1 uM by KiNativ Profiling analysis relative to control; format: subcellular
[6] = molecular target: High affinity nerve growth factor receptor (Homo sapiens) (UniProt P04629); assay: Inhibition of TRKA (unknown origin) at 1 uM by Ambit Kinomescan binding assay relative to control
[7] = molecular target: Ribosomal protein S6 kinase alpha-2 (Homo sapiens) (UniProt Q15349); assay: Inhibition of C-terminal RSK3 kinase domain 2 (unknown origin) at 1 uM by Ambit Kinomescan binding assay relative to control
Procedure, shortened: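 In vitro ATP-site competition binding assay against a panel of over 420 kinases (KinomeScan), with compound tested at 10 or 1 μM.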

[8] = molecular target: Tyrosine-protein kinase ITK/TSK (Homo sapiens) (UniProt Q08881); assay: Inhibition of ITK (unknown origin) at 1 uM by Ambit Kinomescan binding assay relative to control
[9] = molecular target: Cyclin-dependent kinase 2 homolog (Plasmodium falciparum (isolate K1 / Thailand)) (UniProt Q07785); assay: Inhibition of Plasmodium falciparum PK5 at 1 uM by Ambit Kinomescan binding assay relative to control; values are per cent of control
[10] = molecular target: T2, Serine/threonine-protein kinase Nek9 (Homo sapiens) (UniProt Q8TD19); assay: Inhibition of NEK9 ACT labeling site in human A-375 cells at 5 uM by KiNativ Profiling analysis relative to control; format: cell-based
T2 sequence (whole entry): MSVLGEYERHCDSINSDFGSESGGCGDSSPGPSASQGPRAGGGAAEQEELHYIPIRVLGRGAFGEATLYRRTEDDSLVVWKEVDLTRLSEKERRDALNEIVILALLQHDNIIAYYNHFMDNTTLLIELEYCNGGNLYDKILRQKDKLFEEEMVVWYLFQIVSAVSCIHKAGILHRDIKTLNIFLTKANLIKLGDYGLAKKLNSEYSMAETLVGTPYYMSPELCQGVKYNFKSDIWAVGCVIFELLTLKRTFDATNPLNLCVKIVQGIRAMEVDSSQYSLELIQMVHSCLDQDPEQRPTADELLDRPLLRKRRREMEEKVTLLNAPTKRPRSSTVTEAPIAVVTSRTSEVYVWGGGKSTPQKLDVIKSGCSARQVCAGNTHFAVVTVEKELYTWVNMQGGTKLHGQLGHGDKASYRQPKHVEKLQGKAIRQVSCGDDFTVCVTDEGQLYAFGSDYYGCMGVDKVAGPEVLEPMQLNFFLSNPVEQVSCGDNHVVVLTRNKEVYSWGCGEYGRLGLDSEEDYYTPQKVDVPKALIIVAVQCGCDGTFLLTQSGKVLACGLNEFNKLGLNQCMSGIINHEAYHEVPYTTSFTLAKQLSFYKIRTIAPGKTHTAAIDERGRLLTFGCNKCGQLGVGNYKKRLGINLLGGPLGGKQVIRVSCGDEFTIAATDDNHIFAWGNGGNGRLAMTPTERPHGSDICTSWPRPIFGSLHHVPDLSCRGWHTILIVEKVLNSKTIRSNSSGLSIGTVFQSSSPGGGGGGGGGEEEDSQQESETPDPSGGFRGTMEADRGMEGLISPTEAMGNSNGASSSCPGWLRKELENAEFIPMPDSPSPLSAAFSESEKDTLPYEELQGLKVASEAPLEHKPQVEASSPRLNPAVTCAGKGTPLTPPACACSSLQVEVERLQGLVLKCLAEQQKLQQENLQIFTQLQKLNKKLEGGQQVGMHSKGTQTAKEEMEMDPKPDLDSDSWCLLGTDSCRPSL

Chain of Serine/threonine-protein kinase pim-2 (Homo sapiens) (Q9P1W9 whole entry, looked up): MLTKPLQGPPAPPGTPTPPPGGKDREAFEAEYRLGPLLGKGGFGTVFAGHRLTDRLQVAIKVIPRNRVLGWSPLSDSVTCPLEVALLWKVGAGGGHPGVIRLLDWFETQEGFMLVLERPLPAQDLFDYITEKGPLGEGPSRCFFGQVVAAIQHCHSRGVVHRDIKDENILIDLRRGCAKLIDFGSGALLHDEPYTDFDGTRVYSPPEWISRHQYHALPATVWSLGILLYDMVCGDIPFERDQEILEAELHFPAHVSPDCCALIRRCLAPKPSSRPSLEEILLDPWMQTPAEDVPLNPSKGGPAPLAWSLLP
Chain of Tyrosine-protein kinase ITK/TSK (Homo sapiens) (Q08881 whole entry): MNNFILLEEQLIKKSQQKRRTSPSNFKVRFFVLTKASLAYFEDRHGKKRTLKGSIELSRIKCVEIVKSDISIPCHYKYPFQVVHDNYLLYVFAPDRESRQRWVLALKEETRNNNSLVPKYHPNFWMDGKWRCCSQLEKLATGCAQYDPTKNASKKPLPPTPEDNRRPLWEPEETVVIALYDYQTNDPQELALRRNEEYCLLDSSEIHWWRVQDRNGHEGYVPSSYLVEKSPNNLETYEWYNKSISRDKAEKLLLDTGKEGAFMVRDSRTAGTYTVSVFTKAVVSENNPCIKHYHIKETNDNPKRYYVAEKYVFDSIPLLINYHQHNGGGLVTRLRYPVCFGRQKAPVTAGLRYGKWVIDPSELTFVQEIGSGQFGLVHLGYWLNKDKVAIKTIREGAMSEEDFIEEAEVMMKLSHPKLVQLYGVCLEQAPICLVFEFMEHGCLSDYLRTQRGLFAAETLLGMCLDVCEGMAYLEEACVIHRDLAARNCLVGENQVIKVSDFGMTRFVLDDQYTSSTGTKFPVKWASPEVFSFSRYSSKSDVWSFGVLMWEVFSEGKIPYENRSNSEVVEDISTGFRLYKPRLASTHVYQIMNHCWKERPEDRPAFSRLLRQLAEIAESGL
Chain of Cyclin-dependent kinase 9 (Homo sapiens) (P50750 whole entry): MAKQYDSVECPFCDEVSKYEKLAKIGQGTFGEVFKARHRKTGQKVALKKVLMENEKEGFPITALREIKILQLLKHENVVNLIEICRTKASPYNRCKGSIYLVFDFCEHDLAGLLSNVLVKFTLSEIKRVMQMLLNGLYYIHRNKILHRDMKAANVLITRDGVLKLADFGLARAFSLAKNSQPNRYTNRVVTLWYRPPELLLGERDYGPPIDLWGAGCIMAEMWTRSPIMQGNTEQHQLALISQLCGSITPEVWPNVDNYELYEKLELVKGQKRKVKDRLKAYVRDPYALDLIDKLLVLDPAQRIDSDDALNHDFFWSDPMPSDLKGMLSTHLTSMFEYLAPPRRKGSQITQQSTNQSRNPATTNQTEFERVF
Chain of Cyclin-dependent kinase 2 homolog (Plasmodium falciparum (isolate K1 / Thailand)) (Q07785 whole entry): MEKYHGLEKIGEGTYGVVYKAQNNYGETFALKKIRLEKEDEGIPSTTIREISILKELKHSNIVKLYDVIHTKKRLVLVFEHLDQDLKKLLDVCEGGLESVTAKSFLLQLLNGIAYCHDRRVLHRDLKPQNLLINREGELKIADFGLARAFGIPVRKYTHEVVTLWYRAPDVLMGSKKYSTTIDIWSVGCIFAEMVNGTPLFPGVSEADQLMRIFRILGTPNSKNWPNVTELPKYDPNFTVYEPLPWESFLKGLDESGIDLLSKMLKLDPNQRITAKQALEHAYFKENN
Chain of Tyrosine-protein kinase JAK1 (Homo sapiens) (P23458 whole entry, the tested form may be a part): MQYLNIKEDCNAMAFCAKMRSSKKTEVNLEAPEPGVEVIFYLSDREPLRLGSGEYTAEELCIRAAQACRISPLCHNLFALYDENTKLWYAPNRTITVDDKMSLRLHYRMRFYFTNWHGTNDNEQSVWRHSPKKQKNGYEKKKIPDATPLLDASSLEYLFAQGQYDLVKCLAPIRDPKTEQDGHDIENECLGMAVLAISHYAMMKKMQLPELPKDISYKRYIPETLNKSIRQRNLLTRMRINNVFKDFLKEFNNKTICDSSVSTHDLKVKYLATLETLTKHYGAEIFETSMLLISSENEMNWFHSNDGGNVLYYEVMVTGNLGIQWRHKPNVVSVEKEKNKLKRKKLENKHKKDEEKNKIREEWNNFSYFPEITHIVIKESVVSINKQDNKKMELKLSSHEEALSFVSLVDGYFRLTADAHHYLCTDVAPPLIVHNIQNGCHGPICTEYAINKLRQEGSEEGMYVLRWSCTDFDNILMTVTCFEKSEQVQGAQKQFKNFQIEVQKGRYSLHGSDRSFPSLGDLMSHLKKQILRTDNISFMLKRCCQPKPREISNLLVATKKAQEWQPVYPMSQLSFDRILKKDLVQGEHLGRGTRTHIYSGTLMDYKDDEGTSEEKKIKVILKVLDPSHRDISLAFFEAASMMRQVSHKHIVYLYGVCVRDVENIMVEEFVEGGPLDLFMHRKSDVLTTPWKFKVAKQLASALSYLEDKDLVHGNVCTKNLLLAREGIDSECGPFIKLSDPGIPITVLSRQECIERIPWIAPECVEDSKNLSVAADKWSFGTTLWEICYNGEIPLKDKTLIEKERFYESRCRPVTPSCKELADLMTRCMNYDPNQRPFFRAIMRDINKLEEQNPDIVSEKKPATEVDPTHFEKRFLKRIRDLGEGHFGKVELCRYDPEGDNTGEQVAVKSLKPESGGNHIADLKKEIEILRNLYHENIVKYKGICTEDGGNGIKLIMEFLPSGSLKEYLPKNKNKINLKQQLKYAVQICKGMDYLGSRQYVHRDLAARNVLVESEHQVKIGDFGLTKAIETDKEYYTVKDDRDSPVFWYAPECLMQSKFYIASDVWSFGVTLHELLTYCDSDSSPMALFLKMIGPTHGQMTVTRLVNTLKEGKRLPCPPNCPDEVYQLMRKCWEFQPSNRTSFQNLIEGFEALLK
Chain of Serine/threonine-protein kinase N2 (Homo sapiens) (Q16513 whole entry, looked up): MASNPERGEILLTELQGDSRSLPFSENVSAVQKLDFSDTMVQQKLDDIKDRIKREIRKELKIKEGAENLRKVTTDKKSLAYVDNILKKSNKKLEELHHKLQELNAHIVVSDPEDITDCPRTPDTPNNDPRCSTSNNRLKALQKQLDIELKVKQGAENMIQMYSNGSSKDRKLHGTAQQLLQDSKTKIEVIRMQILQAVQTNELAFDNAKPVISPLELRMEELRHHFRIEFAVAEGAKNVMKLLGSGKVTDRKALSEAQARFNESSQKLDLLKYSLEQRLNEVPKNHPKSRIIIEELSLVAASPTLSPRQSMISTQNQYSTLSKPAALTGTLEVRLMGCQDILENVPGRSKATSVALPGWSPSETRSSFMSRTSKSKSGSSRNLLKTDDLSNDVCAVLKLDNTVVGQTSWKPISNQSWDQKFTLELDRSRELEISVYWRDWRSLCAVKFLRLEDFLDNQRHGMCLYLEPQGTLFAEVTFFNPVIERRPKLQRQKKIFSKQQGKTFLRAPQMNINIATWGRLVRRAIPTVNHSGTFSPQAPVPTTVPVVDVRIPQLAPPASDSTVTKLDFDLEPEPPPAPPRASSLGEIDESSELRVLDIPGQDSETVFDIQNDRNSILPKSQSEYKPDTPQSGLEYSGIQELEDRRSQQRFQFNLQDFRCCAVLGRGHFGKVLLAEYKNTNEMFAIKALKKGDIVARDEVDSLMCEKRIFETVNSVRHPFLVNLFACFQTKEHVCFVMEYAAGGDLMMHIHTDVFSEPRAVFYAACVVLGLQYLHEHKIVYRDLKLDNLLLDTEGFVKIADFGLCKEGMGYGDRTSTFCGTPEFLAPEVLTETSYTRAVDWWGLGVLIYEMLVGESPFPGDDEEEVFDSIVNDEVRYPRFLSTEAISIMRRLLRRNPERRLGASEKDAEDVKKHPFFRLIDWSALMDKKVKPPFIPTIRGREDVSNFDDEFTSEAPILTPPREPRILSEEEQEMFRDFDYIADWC
Chain of High affinity nerve growth factor receptor (Homo sapiens) (P04629 33-796 limits assumed): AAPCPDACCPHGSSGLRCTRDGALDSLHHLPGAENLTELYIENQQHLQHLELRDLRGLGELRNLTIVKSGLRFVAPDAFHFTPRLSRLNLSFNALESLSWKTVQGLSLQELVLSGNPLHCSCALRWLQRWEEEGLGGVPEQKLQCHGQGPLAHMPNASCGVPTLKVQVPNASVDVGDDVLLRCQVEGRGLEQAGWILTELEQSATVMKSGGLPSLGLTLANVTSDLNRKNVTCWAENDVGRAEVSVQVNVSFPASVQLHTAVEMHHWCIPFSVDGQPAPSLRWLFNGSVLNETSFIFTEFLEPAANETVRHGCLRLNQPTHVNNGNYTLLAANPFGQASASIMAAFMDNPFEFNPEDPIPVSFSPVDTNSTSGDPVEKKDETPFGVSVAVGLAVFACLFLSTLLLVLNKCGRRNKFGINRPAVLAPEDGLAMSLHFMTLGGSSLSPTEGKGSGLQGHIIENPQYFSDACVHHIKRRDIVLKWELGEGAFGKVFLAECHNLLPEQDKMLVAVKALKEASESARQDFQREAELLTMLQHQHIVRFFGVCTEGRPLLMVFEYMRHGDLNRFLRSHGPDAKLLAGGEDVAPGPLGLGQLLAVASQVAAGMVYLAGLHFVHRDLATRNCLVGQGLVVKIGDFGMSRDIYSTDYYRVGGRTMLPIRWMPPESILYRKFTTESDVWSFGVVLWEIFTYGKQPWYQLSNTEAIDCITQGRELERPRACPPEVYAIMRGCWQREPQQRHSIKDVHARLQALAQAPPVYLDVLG

CNc1cc(Oc2cc(C(=O)Nc3cc(N4CCN(C)CC4)cc(C(F)(F)F)c3)ccc2C)ncn1
inhibition [1]: -8.4%

CCN1CCN(Cc2ccc(NC(=O)c3ccc(C)c(Oc4ccnc5[nH]ccc45)c3)cc2C(F)(F)F)CC1
inhibition [2]: 5.8%
inhibition [3]: inactive
inhibition [4]: -7.1%

CNc1cc(Oc2cc(C(=O)Nc3cc(-n4cnc(C)c4)cc(C(F)(F)F)c3)ccc2C)ncn1
inhibition [5]: 4.9%

CCN1CCN(Cc2ccc(NC(=O)c3ccc(C)c(/C=C/c4cnc5[nH]ccc5c4OC)c3)cc2C(F)(F)F)CC1
inhibition [6]: 54%
inhibition [7]: 67%
inhibition [8]: 81%
residual activity [9]: 100%
inhibition [10]: 14.9%
